ChEMBL document CHEMBL1157421, “Tenacigenin B derivatives reverse P-glycoprotein-mediated multidrug resistance inHepG2/Dox cells” (J Nat Prod, 2008)
Active and inactive are the calls of the source. The rule behind the calls is not given here.

How the values were obtained:
[1] = Effect on doxorubicin-induced cell cycle arrest in multidrug resistance human HepG2/Dox cells assessed as accumulation in G2/M phase at 5 ug/ml; type: functional
Method in brief: (§1)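 Flow-cytometric cell-cycle profiling. About 2 × 10^5 cells were seeded per dish and left overnight, then exposed to medium with or without drug for 48 h. Cells were fixed in 70% EtOH at -20 °C overnight and treated with RNase A (100 µg/mL, 37 °C, 30 min). They were then stained with propidium iodide (40 µg/mL final) at room temperature for 5-10 min and read on a FACSCalibur.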

[2] = Effect on doxorubicin-induced cell cycle arrest in multidrug resistance human HepG2/Dox cells assessed as accumulation in S phase at 10 ug/ml; type: functional; method in brief: as §1
HepG2/Dox [3] = test: Inhibition of Pgp-mediated Rh123 accumulation in multidrug resistance human HepG2/Dox cells at 40 ug/ml; type: cell-based
Method in brief: (§2)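 Rh-123 efflux. About 1 × 10^6 HepG2/Dox cells were loaded with 5 µg/mL Rh-123 at 37 °C for 1 h and washed in ice-cold PBS. They then effluxed for 1 h at 37 °C in dye-free medium with 0-80 µg/mL test agent, and retained fluorescence was read by flow cytometry. Percentage increase over control was calculated; verapamil 15 µM served as positive control. Three experiments, mean ± SD.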

[4] = Cell cycle arrest in multidrug resistant human HepG2/Dox cells assessed as accumulation in subG1 phase at 20 ug/ml; type: functional, cell-based; method in brief: as §1
[5] = Increase in doxorubicin uptake in multidrug resistance human HepG2/Dox cells assessed as cellular fluorescence at 40 ug/ml; type: functional
Method in brief: (§3)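 Doxorubicin accumulation. About 1 × 10^6 HepG2/Dox cells in medium were given 10 µM doxorubicin with or without test agent and held at 37 °C for 40 min. Cells were washed in ice-cold PBS and fluorescence was read by flow cytometry. Increase (%) = 100 × (FT − FC)/FC; verapamil 10 µM served as positive control. Three experiments, mean ± SD.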

HepG2/Dox [6] = test: Reversal of P-glycoprotein-mediated multidrug resistance in human HepG2/Dox cells assessed as increase in sensitivity at 25.2 uM in presence of doxorubicin; type: cell-based
Method in brief: (§4)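 SRB growth-inhibition assay in HepG2 or doxorubicin-selected Pgp-overexpressing HepG2/Dox cells. Cells grown in RPMI 1640 with 10% FBS at 37 °C, 5% CO2. HepG2/Dox cells kept in 1.2 µM doxorubicin and grown drug-free for at least 7 days before use. IC50 of anticancer drug determined with or without modulator. Sensitivity fold = IC50 ratio. At least three repeats, mean ± SD.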

[7] = Effect on doxorubicin-induced cell cycle arrest in multidrug resistance human HepG2/Dox cells assessed as accumulation in S phase at 5 ug/ml; type: functional; method in brief: as §1
[8] = Effect on doxorubicin-induced cell cycle arrest in multidrug resistance human HepG2/Dox cells assessed as accumulation in S phase at 20 ug/ml; type: functional; method in brief: as §1
HepG2/Dox [9] = test: Reversal of P-glycoprotein-mediated multidrug resistance in human HepG2/Dox cells assessed as increase in sensitivity at 12.6 uM in presence of paclitaxel; type: cell-based; method in brief: as §4
HepG2/Dox [10] = test: Reversal of P-glycoprotein-mediated multidrug resistance in human HepG2/Dox cells assessed as increase in sensitivity at 25.2 uM in presence of vinblastine; type: cell-based; method in brief: as §4
HepG2 [11] = test: Reversal of P-glycoprotein-mediated drug resistance in human HepG2 cells assessed as increase in sensitivity at 25.2 uM in presence of vinblastine; type: cell-based; method in brief: as §4
HepG2/Dox [12] = test: Inhibition of Pgp-mediated Rh123 accumulation in multidrug resistance human HepG2/Dox cells at 80 ug/ml; type: cell-based; method in brief: as §2
[13] = Effect on doxorubicin-induced cell cycle arrest in multidrug resistance human HepG2/Dox cells assessed as accumulation in G2/M phase at 20 ug/ml; type: functional; method in brief: as §1
[14] = Effect on doxorubicin-induced cell cycle arrest in multidrug resistance human HepG2/Dox cells assessed as accumulation in subG1 phase at 20 ug/ml; type: functional; method in brief: as §1
[15] = Effect on doxorubicin-induced cell cycle arrest in multidrug resistance human HepG2/Dox cells assessed as accumulation in G0/G1 phase at 10 ug/ml; type: functional; method in brief: as §1
[16] = Growth inhibition of multidrug resistant human HepG2/Dox cells at 80 uM; type: functional
Method in brief: (§5)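 SRB growth assay. HepG2 and HepG2/Dox cells were grown in RPMI 1640 with 10% FBS at 37 °C and 5% CO2; resistant cells were kept drug-free for at least 7 days before use. IC50 was taken from the SRB assay, with at least three repeats, reported as mean ± SD.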

[17] = Cell cycle arrest in multidrug resistant human HepG2/Dox cells assessed as accumulation in G0/G1 phase at 20 ug/ml; type: functional, cell-based; method in brief: as §1
HepG2 [18] = test: Reversal of P-glycoprotein-mediated drug resistance in human HepG2 cells assessed as increase in sensitivity at 25.2 uM in presence of paclitaxel; type: cell-based; method in brief: as §4
HepG2/Dox [19] = test: Reversal of P-glycoprotein-mediated multidrug resistance in human HepG2/Dox cells assessed as increase in sensitivity at 25.2 uM in presence of puromycin; type: cell-based; method in brief: as §4
HepG2/Dox [20] = test: Reversal of P-glycoprotein-mediated multidrug resistance in human HepG2/Dox cells assessed as increase in sensitivity at 12.6 uM in presence of puromycin; type: cell-based; method in brief: as §4
HepG2/Dox [21] = test: Reversal of P-glycoprotein-mediated multidrug resistance in human HepG2/Dox cells assessed as increase in sensitivity at 12.6 uM in presence of vinblastine; type: cell-based; method in brief: as §4
HepG2/Dox [22] = test: Reversal of P-glycoprotein-mediated multidrug resistance in human HepG2/Dox cells assessed as increase in sensitivity at 12.6 uM in presence of doxorubicin; type: cell-based; method in brief: as §4
HepG2 [23] = test: Reversal of P-glycoprotein-mediated drug resistance in human HepG2 cells assessed as increase in sensitivity at 25.2 uM in presence of puromycin; type: cell-based; method in brief: as §4
[24] = Cell cycle arrest in multidrug resistant human HepG2/Dox cells assessed as accumulation in G2/M phase at 20 ug/ml; type: functional, cell-based; method in brief: as §1
HepG2/Dox [25] = test: Reversal of P-glycoprotein-mediated multidrug resistance in human HepG2/Dox cells assessed as increase in sensitivity at 25.2 uM in presence of paclitaxel; type: cell-based; method in brief: as §4
HepG2 [26] = test: Reversal of P-glycoprotein-mediated drug resistance in human HepG2 cells assessed as increase in sensitivity at 25.2 uM in presence of doxorubicin; type: cell-based; method in brief: as §4
HepG2 [27] = test: Growth inhibition of doxorubicin-sensitive human HepG2 cells at 80 uM; type: functional; method in brief: as §5
[28] = Effect on doxorubicin-induced cell cycle arrest in multidrug resistance human HepG2/Dox cells assessed as accumulation in G0/G1 phase at 5 ug/ml; type: functional; method in brief: as §1
[29] = Effect on doxorubicin-induced cell cycle arrest in multidrug resistance human HepG2/Dox cells assessed as accumulation in subG1 phase at 10 ug/ml; type: functional; method in brief: as §1
HepG2/Dox [30] = test: Effect on P-glycoprotein expression in multidrug resistance human HepG2/Dox cells at 20 ug/ml after 72 hrs; type: functional, cell-based
Method in brief: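 Western blot for Pgp. HepG2/Dox cells were incubated with 0, 5, 10 or 20 µg/mL test agent for 72 h, with untreated HepG2 as comparator. Lysates (50 µg total protein) were resolved on 10% SDS-PAGE and Pgp was detected by antibody labeling.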

[31] = Effect on doxorubicin-induced cell cycle arrest in multidrug resistance human HepG2/Dox cells assessed as accumulation in subG1 phase at 5 ug/ml; type: functional; method in brief: as §1
[32] = Effect on doxorubicin-induced cell cycle arrest in multidrug resistance human HepG2/Dox cells assessed as accumulation in G0/G1 phase at 20 ug/ml; type: functional; method in brief: as §1
[33] = Effect on doxorubicin-induced cell cycle arrest in multidrug resistance human HepG2/Dox cells assessed as accumulation in G2/M phase at 10 ug/ml; type: functional; method in brief: as §1
[34] = Cell cycle arrest in multidrug resistant human HepG2/Dox cells assessed as accumulation in S phase at 20 ug/ml; type: functional, cell-based; method in brief: as §1
[35] = Increase in doxorubicin uptake in multidrug resistance human HepG2/Dox cells assessed as cellular fluorescence at 10 ug/ml; type: functional; method in brief: as §3
[36] = Increase in doxorubicin uptake in multidrug resistance human HepG2/Dox cells assessed as cellular fluorescence at 20 ug/ml; type: functional; method in brief: as §3

C/C=C(\C)C(=O)O[C@@H]1[C@@H](OC(C)=O)[C@]2(C)[C@H](C(C)=O)CC[C@@]23O[C@]32CC[C@H]3C[C@@H](O[C@H]4C[C@@H](OC)[C@H](O[C@@H]5O[C@H](C)[C@@H](O)[C@@H](OC)[C@H]5O)[C@@H](C)O4)CC[C@]3(C)[C@@H]12 [TENACISSIMOSIDE A]
Activity [1]: 44.2% | Activity [2]: 6.3% | inhibition (HepG2/Dox [3]): 50% | Activity [4]: 3% | Activity [5]: 41% | Ratio IC50 (HepG2/Dox [6]): 17.9 | Activity [7]: 6.8% | Activity [8]: 5.1% | Ratio IC50 (HepG2/Dox [9]): 4.7 | Ratio IC50 (HepG2/Dox [10]): 10 | Ratio IC50 (HepG2 [11]): 1.1 | inhibition (HepG2/Dox [12]): 90% | Activity [13]: 73% | Activity [14]: 7.6% | Activity [15]: 24.9% | inhibition at 80 µM [16]: 50% | Activity [17]: 49.3% | Ratio IC50 (HepG2 [18]): 1.1 | Ratio IC50 (HepG2/Dox [19]): 11.2 | Ratio IC50 (HepG2/Dox [20]): 7 | Ratio IC50 (HepG2/Dox [21]): 2.4 | Ratio IC50 (HepG2/Dox [22]): 7.8 | Ratio IC50 (HepG2 [23]): 1.1 | Activity [24]: 32% | Ratio IC50 (HepG2/Dox [25]): 5.8 | Ratio IC50 (HepG2 [26]): 1.1 | inhibition at 80 µM (HepG2 [27]): 50% | Activity [28]: 39.8% | Activity [29]: 3.5% | Activity (HepG2/Dox [30]): inactive | Activity [31]: 3.5% | Activity [32]: 8.9% | Activity [33]: 63.6% | Activity [34]: 7.2% | Activity [35]: 18% | Activity [36]: 28%
